# Sampled rows, rich in hits. Any-hit rate of the full collection: about 5.1%.
# APP 5'UTR act: activators of APP 5'UTR luciferase reporter, primary screen, SH-SY5Y cells; SH-SY5Y APP 5'UTR luciferase reporter, luminescence; zero percent = DMSO vehicle wells; activation, % at 2 µM; hit rate 1% among 190,000; AID 1276, 2008;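 active means activation above a set limit, based on mean plus 3 SD of controls, cut at about 140% in these data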
# STAT3 act: IL-6 driven STAT3 reporter potentiators, primary screen, U3A cells, luciferase, luminescence, MLSCN library. IL-6 STAT3-luciferase reporter; 100% = signal with IL-6 EC80 alone. AID 871, 2007. hit rate 0.91% among 190,000. activation (% of control), % at 5.6 µM;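 active means activation above the screen-wide mean of compound activation plus 3 SD, cut at about 130% in these data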;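 further: 0% = background luminescence of wells with medium and substrate only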
#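 Assay system – human STAT1-deficient U3A cells with stable STAT3-luciferase reporter · Also added – IL-6 (33 ng/mL) · Schedule – compound 1 h, then IL-6 6 h at 37 °C · Technique – reporter luminescence signal · Evaluation – % activation versus median of IL-6-stimulated wells · Benchmarks – IL-6-only wells as 100% reference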
# STAT1 activator: STAT1 signaling activators, primary screen, cell-based, HTS, luciferase reporter; hit rate 2.6% among 200,000; activation (% of control), % at 5.5 µM; NIH 3T3 STAT1-luciferase reporter, IFN-gamma, luminescence; 100% = IFN-gamma alone, no compound; AID 932, 2007;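 active means activation above the screen-wide mean activation plus 3 SD, cut at about 130% in these data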;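 further: raw ratio to IFN-gamma control signal so 100% means no change and 0% no light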
# NF-kB expr up: activators of NF-kB expression in neurons, primary screen, cell-based, HTS; human neuronal cells, NF-kB reporter expression; hits give high values; fold change at 12.5 µM; hit rate 1.6% among 190,000; AID 1239, 2008; in the data active means fold change above about 3.3
# STAT1 inh-1: STAT1 signaling inhibitors, primary screen, cell-based, HTS, luciferase reporter; NIH 3T3 STAT1-luciferase reporter, IFN-gamma, luminescence; inhibition, % at 5.5 µM; hit rate 0.35% among 200,000; AID 920, 2007;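 active means inhibition above a set limit, the mean inhibition across all tested compounds plus 3 SD, cut at about 34% in these data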;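 further: 0% = IFN-gamma with DMSO and 100% = IFN-gamma with 300 µM nifuroxazide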
# STAT3 blocker: IL-6 driven STAT3 reporter inhibitors, primary screen, U3A cells, luciferase, luminescence, MLSCN library. IL-6 STAT3-luciferase reporter; host cell line lacks STAT1. inhibition, % at 5.5 µM. hit rate 0.89% among 190,000;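 active means inhibition above the mean inhibition across all screened compounds plus 3 SD, cut at about 44% in these data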;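 further: 0% = DMSO only wells and 100% = 100 µM nifuroxazide control wells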
# STAT1 inh-2: STAT1 signaling inhibitors, confirmation, cell-based, HTS, luciferase reporter. NIH 3T3 STAT1-luciferase reporter, IFN-gamma, luminescence. hit rate 55% among 200. shares compounds with STAT1 inh-1. inhibition, % at 5.5 µM. AID 1263, 2008;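 active means triplicate mean inhibition exceeding the hit cutoff computed for the primary STAT1 screen, cut at about 35% in these data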;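 further: 0% = DMSO with IFN-gamma and 100% = 300 µM nifuroxazide with IFN-gamma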
# NFkB inh: NF-kB reporter inhibitors, TNF-alpha stimulated, counter-screen for STAT1 inhibitor project, cell-based, HEK293T, luciferase luminescence. shares compounds with STAT1 inh-1. TNF-alpha induced. inhibition, % at 5.7 µM. hit rate 30% among 200;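 active means inhibition above the mean of solvent-only control wells plus 3 SD of those wells, cut at about 15% in these data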;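 further: 0% = DMSO with TNF-alpha and 100% = MG-132 control with TNF-alpha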
# STAT3 inh STAT1c: STAT3 reporter inhibition by STAT1 hits, counter-screen for STAT1 inhibitor project, U3A cells, luciferase, luminescence, triplicate; shares compounds with STAT1 inh-1; IL-6 STAT3 luciferase reporter; cells lacking STAT1; inhibition, % at 5.7 µM; hit rate 20% among 200;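 active means inhibition above the mean of solvent-only control wells plus 3 SD, set per campaign, cut at about 25% in these data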;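 further: 0% = IL-6 plus DMSO and 100% = IL-6 plus nifuroxazide control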
# Numbers without * were called inactive; / = no result given.
SMILES,APP 5'UTR act,STAT3 act,STAT1 activator,NF-kB expr up,STAT1 inh-1,STAT3 blocker,STAT1 inh-2,NFkB inh,STAT3 inh STAT1c
COc1ccc(CCC(=O)Nc2cc(S(C)(=O)=O)ccc2Cl)cc1,8,102,99,1.1,0,1,/,/,/
Cc1ccccc1NC(=O)C(=Cc1ccc(C(=O)O)cc1)C(=O)Nc1ccccc1C,-9,111,62,0.69,41*,-13,46*,-1,-15
CCC(C)(C(=O)NC1CCCC1)N(C)C(=O)c1ccccn1 (stereo not given),12,90,98,0.91,1,22,/,/,/
CCN(CC(=O)NCc1ccc(Cl)cc1)C(=O)/C=C/c1cccs1,1,109,36,0.89,68*,-10,8,2,3
O=C(c1ccc(Cn2c(=S)[nH]c3ccccc3c2=O)cc1)N1CCN(c2ccccn2)CC1,12,79,59,0.75,44*,31,35*,14,27*
Fc1ccc(-n2nnc(-c3cnc4ccccc4c3)n2)cc1,98,/,24,2.2,83*,/,21,76*,78*
CCOc1ccc(S(=O)(=O)Nc2cccc(C)c2)c2cccnc12,-7,96,64,0.96,37*,11,25,-2,7
COc1ccc(NC(=O)c2ccc(-c3ccccc3)cc2)cc1S(=O)(=O)N1CCOCC1,3,75,65,0.99,38*,31,47*,29*,15
O=C(O)c1cc(/C=C/c2ccc(N3CCOCC3)cc2)nc2ccccc12,47,65,64,1.9,39*,43,-5,38*,-13
C/C(CCN1CCCCc2nc(C)c(C)cc21)=N\O[C@H](C)c1cn([C@H](CO)Cc2ccccc2)nn1,5,103,104,0.77,-5,-7,/,/,/
O=C(CSc1ncnc2[nH]ncc12)Nc1nc(-c2ccc(F)c(F)c2)cs1,-10,78,81,0.93,20,33,/,/,/
Cc1cc(C)c2c3c(sc2n1)C(=O)N(Cc1ccccc1)CC(=O)N3,2,104,103,0.87,-3,0,/,/,/
Cc1cc(C(=O)CSc2nncs2)c(C)n1Cc1ccco1,181*,67,67,4.7*,35*,43,-15,20*,26*
CC1Cc2ccccc2N1C(=O)CSc1nnc2n1C(C)(C)Cc1ccccc1-2 (stereo not given),-8,90,97,1.1,3,15,/,/,/
CS(=O)(=O)c1nc(-c2ccco2)cc(C(F)(F)F)n1,0,103,64,1.1,39*,4,40*,-15,-6
CC1C(=O)NN=C1C(=O)N/N=C\C(Br)=C\c1ccccc1 (stereo not given),127,92,24,3.1,81*,17,40*,3,-23
CN(CC(=O)Nc1ccccc1Cl)CC(=O)Nc1ccccc1[N+](=O)[O-],-3,118,91,1.7,9,-13,/,/,/
O=C(CSc1nc2c(c(=O)n1-c1ccccc1)SCC2)N1CCN(c2ccccc2)CC1,7,89,59,0.72,45*,14,53*,16*,16
COCCn1c(C)cc(C(=O)COc2ccc(C)nc2[N+](=O)[O-])c1C,-2,76,66,0.46,36*,32,-15,11,2
COc1ccc(CCNC(=O)Cn2c(=O)n(-c3ccc(F)cc3)c(=O)c3sccc32)cc1OC,4,88,52,1.2,50*,17,35*,4,6
COc1ccc(Cl)cc1N(C(C)C(=O)NC1CCCC1)S(C)(=O)=O (stereo not given),12,98,98,0.7,3,11,/,/,/
Fc1ccc(-c2nnc(CSc3nnc4ccccn34)o2)cc1,10,105,124,2,-26,-8,/,/,/
Cc1ccc(-c2cc(C(F)F)nc(S(C)(=O)=O)n2)cc1,-1,94,70,1,33,12,29,-25,-7
CSc1nc(C)c(CCO)c(=O)[nH]1,0,97,99,1.2,0,10,/,/,/
NS(=O)(=O)c1ccc(CCNC(=O)c2ccc(C#CC3(O)CCCCC3)cc2)cc1,1,87,52,0.32,52*,17,-16,8,-30
SMILES,APP 5'UTR act,STAT3 act,STAT1 activator,NF-kB expr up,STAT1 inh-1,STAT3 blocker,STAT1 inh-2,NFkB inh,STAT3 inh STAT1c
CCC(CO)NCc1cc(OC)c(OCC(=O)NCCc2ccccc2)cc1Br (stereo not given),-5,103,110,1.1,-11,-1,/,/,/
Cc1cc(C(=O)COC(=O)C(C)NC(N)=O)c(C)n1Cc1ccco1 (stereo not given),9,98,106,1.6,-7,2,/,/,/
NCc1ccccc1COc1ccccc1,11,103,98,1,2,1,/,/,/
CCn1c(=O)c2cc(C(=O)N3CCCC3)sc2c2ccccc21,25,/,48,0.77,56*,/,47*,10,-21
CNC(=S)N(C)[C@H]1c2c(ccc3ccccc23)OC[C@H]1CO,-12,103,101,1.1,-2,-1,/,/,/
CC1CCN(C(=O)c2ccc(COc3ccccc3Cl)o2)CC1,4,104,103,1.1,-3,0,/,/,/
Oc1ccc(Nc2nc(-c3ccc4ccccc4c3)cs2)cc1,-2,95,109,2.8,-9,8,/,/,/
O=[N+]([O-])c1cccc(-c2nc3ccc([N+](=O)[O-])cc3[nH]2)c1,22,82,123,1.6,-22,26,/,/,/
Cc1ccc(C(=O)Nc2cccc(N(C)S(C)(=O)=O)c2)cc1S(=O)(=O)Nc1ccccc1,6,86,65,0.68,40*,22,34*,7,9
CC(C)c1cc(=O)n2[nH]c(N)nc2n1,-5,101,102,1.1,-4,0,/,/,/
O=C(CSc1nc2ccccc2c(=O)[nH]1)c1ccc(O)cc1O,21,100,40,0.75,64*,3,43*,6,0
CCOC(=O)N1CCN(C(=O)c2ccc(NC(=O)c3ccc(C)cc3)cc2)CC1,-10,93,37,0.8,68*,9,61*,0,11

# Bioassay records as filed in PubChem.
